Source: ChEMBL document CHEMBL1128714, “Synthesis and anti-HIV activity of 1,1'-dideoxygossypol and related compounds” (J Med Chem, 1995)

Assays:
[1] = system: HeLa; experiment: Highest concentration at which no visible changes in cell morphology or monolayer adhesion was detected.; type: functional, Homo sapiens
[2] = system: HeLa; experiment: Compound was evaluated for the anti HIV activity in HT46c (HeLaT4+) cells as host cells for H9/HIV-IIIB strain of the HIV-1 virus; type: functional, cell-based; conditions: Homo sapiens
In short: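 HT46c (HeLaT4+) cells were plated at 5×10^4 cells/well in RPMI 1640 with 10% FBS and attached overnight. They were infected with HIV-1 H9/HIV-IIIB at an input giving 100–200 foci/well in positive controls by day 3. Compound was tested at 0.01, 0.1, 1.0, 5.0 and 20 μM for 3 days at 37 °C, 5% CO2. Foci were counted by focal immunoassay on methanol-fixed monolayers, and EC50 was derived.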

[3] = system: HeLa; experiment: Compound was evaluated for the anti HIV activity in HT46c (HeLaT4+) cells as host cells for H9/HIV-IIIB strain of the HIV-1 virus; anti HIV activity masked by cytotoxicity; type: functional, cell-based, Homo sapiens

Row | SMILES | TC [1] [µM] | EC50 [2] [µM] | EC50 [3]
1 | Cc1cc2c(C(C)C)c(O)c(O)c(C(=O)O)c2cc1-c1cc2c(C(=O)O)c(O)c(O)c(C(C)C)c2cc1C | >5 | 0.7 | 
2 | Cc1ccc2c(C(=O)O)c(O)c(O)c(C(C)C)c2c1 | >20 |  | 
3 | Cc1cc2c(C(C)C)c(O)c(O)c(C=O)c2cc1-c1cc2c(C=O)c(O)c(O)c(C(C)C)c2cc1C | >1 |  | anti HIV activity masked by cytotoxicity
4 | Cc1ccc2c(C=O)c(O)c(O)c(C(C)C)c2c1 | >1 | 20 | 
